Screens: PubChem BioAssay, several laboratories
G6PDH counter: counter-screen for G6PDH assay hits: L. mesenteroides G6PDH inhibition | Purified L. mesenteroides G6PDH, diaphorase/resazurin coupled fluorescence, 45 min | inhibition, % at 5 µM | hit rate 0.12% among 200,000
WT yeast gro inh: growth inhibition of WT yeast, mitochondrial fusion screen. mitochondrial fusion phenotypic screen, WT strain. inhibition, % at 10 µM. hit rate 2.1% among 190,000; in the data active = inhibition above about 58%; tested in S. cerevisiae
Lmaj promast: Leishmania major promastigote growth inhibition | inhibition, % at 10 µM | hit rate 9% among 200,000 | Leishmania major promastigotes, resazurin fluorescence viability;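 also: promastigotes grown with compound for 44 hours at 28 °C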
Diaph act CS: diaphorase activation or chemical reduction counter-screen | Diaphorase/resazurin coupled assay, resorufin fluorescence, 16 min; hits give high values; 1 = vehicle wells, 0 = NADH-free wells | activation factor at 20 µM | hit rate 0.005% among 190,000 | AID 1229;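 active = diaphorase activity raised at least twofold by the compound at 20 µM; inactive = activation factor below 2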
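Test system: Clostridium kluyveri diaphorase, purified enzyme; input: enzyme 0.07 U/mL final; buffer or medium: 50 mM HEPES pH 7.4 with 4.542 mM MgCl2, 0.005% Tween 20; also added: 0.114 mM NADH and 0.1 mM resazurin, final amounts; schedule: 16 min enzyme reaction, ambient temperature; technique: fluorescence of resorufin, 544 nm excitation, 590 nm emission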
Diaph inh CS: diaphorase inhibition or chemical oxidation counter-screen. AID 1217. hit rate 0.69% among 190,000. diaphorase resazurin-to-resorufin fluorescence, NADH, 16 min; bacterial (C. kluyveri) enzyme, not human. inhibition, % at 20 µM;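 active = primary screen inhibition at 20 µM above a set limit, cut at about 50% in these data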
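controls = No-NADH positive control and DMSO neutral control | system = Clostridium kluyveri diaphorase enzyme | timing = reaction incubation of 16 min at room temperature | signal = resorufin fluorescence 544/590 nm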
Of the large screens only hits and unclear results are named; the others gave an inactive call. Most compounds without a hit are left out; they make up all but 11% or so of the library. Rule as the data show it, unless noted: active = inhibition above about 50%; inactive = the rest.

CC(C)C1O/C(=N/C(=O)Nc2ccc(Cl)c(Cl)c2)NC1=O (centres undefined)	none
Cc1nnc(C)n1/N=C/c1ccc(-c2ccccc2)cc1	none
CN1CCN(S(=O)(=O)c2ccc(Br)c3nsnc23)CC1	none
COc1ccc(C2C(C#N)=C(N)Oc3c2c(-c2ccccc2)nn3-c2ccccc2)c(OC)c1OC (centres undefined)	none
CCc1nnc(NC(=O)C2CCCN2S(=O)(=O)c2ccc(C)cc2)s1 (centres undefined)	none
Cc1ccc(/C=N/NC(=O)CSc2nc3ccccc3c(=O)n2-c2ccccc2C)s1	none
N#Cc1c(-c2cccs2)nc(SCC(=O)c2cccs2)[nH]c1=O	Diaph inh CS 65.2
Cc1ccc(/C=C/C(O)=C2/C(=O)N(C)C3(C)CC2c2ccccc2O3)cc1 (centres undefined)	Lmaj promast 78.7
Cc1cc(SCC(=O)OCC(=O)NC(C)c2ccccc2)c(C)cc1Br (centres undefined)	Lmaj promast 51.2
O=c1[nH]c(N/N=C\c2ccc(F)cc2)nc2ccccc12	Lmaj promast 64.6
Cc1csc(C2=C(O)CN(CCc3ccccc3)C2=N)n1	Lmaj promast 99
CC1CCCC(NC(=O)COC(=O)c2sc3ccccc3c2Cl)C1C (centres undefined)	none
O=C(Nc1ccc(NC(=S)NC(=O)C(c2ccccc2)c2ccccc2)cc1)c1ccccc1	Lmaj promast 98.3 (no result: G6PDH counter, WT yeast gro inh, Diaph act CS, Diaph inh CS)
CCOC(=O)C1=C(C)N=c2s/c(=C/c3ccccc3)c(=O)n2C1c1ccc(OC)c(OC)c1 (centres undefined)	none
O=C(c1ccc(Br)s1)N1CCN(C/C=C/c2ccccc2)CC1	none
CCN(CCC(=O)Nc1ccc(Br)c(C)c1)Cc1ccccc1	Lmaj promast 92.0
COc1cccc(OCCOCC(O)CN2CCN(Cc3ccc(Cl)cc3)CC2)c1 (centres undefined)	Lmaj promast 52.1
O=C(/C=C/c1ccc([N+](=O)[O-])s1)N1CCCCC1	Lmaj promast 98
O=C(C1CCN(CC2CC=CCC2)CC1)N(CCc1ccccc1)Cc1ccccc1 (centres undefined)	none
COc1cc(CN2CCN(CCc3ccccc3)C(CCO)C2)cc(OC)c1 (centres undefined)	Lmaj promast 64
Cn1c(=O)c(=O)n(C)c2cc(S(=O)(=O)NCc3ccc(Cl)cc3)ccc21	Lmaj promast 100
Clc1ccc(-c2nnc3n2CCCC3)cc1	none
CN(Cc1ccc(F)cc1)C(=O)c1cccc(OC2CCN(C3CCCC3)CC2)c1	Lmaj promast 93
O=C(CN1CCN(Cc2ccc3c(c2)OCO3)CC1)N1CCc2[nH]c3ccccc3c2C1	Lmaj promast 82
CCOC(=O)c1c(-c2ccccc2)c(C(C)=O)c(=O)n(C)c1C	none
CC(C)CCNC(=S)Nc1ccc([N+](=O)[O-])cc1	WT yeast gro inh 79, Lmaj promast 68
COc1cc([N+](=O)[O-])ccc1NC(=O)COC(=O)c1n[nH]c2ccccc12	Lmaj promast 60
COc1ccccc1C(=O)O/N=C(\N)c1ccccc1Cl	Lmaj promast 92
O=C(CNC(=O)c1ccc(S(=O)(=O)N2CCCC2)cc1)N/N=C/c1ccccc1Cl	Lmaj promast 94.1
O=C1[C@@H]2[C@H](C(=O)N1Cc1ccco1)[C@H]1C=C[C@@H]2C1	none
COc1ccc(-c2cnn(C3CCS(=O)(=O)C3)c2N)cc1 (centres undefined)	none
CC(C)(CNC(=O)c1cccs1)CNC(=O)c1cccs1	none
O=C(Nc1ccc(Cl)cc1)Nc1ccc(N2CCCC2)c(S(=O)(=O)Nc2ccccc2Cl)c1	Lmaj promast 100
Oc1ccc2ccccc2c1/C=N/c1nc2c(s1)CCCC2	WT yeast gro inh 79.7
Cc1nc(-c2ccccc2)sc1-c1nc(-c2cccs2)ncc1S(=O)(=O)c1ccccc1	none
Fc1ccccc1COc1ccc(/C=N/NC(=S)NCc2ccccc2)cc1	none
CCCCCC(=O)Nc1ccc(S(=O)(=O)Nc2nccnc2OC)cc1	none
COc1ccc(NC(=O)Nc2nc3c(s2)CCCC3)cc1	Lmaj promast 53.5
Clc1ccc(CNC2CCCC2)c(Cl)c1	Lmaj promast 93.8
CC1CCN(c2ccccc2NC(=S)NC(=O)C(C)(C)C)CC1	WT yeast gro inh 78.0
CCOc1ccc(C(=O)/C=C/c2ccc(OC)c(OC)c2)cc1	Lmaj promast 86
O=C1C(Cl)=C(NCC2CCCO2)C(=O)N1c1cccc(Cl)c1Cl (centres undefined)	none
CCOC(=O)N1CCN(CCC(=O)c2ccc(OC)cc2)CC1	Lmaj promast 81.8
CCOC(=O)Cc1nn[nH]n1	none
COc1ccccc1-c1ccc(NC2CCCC2)nn1	none
COc1cc(C(C)=O)ccc1Oc1ncnc2c1cnn2-c1cccc(Cl)c1	Lmaj promast 52.0
Cc1cc2cc(CN(Cc3nnnn3C3CCCCC3)CC3CCCO3)c(=O)[nH]c2cc1C (centres undefined)	Lmaj promast 82
Cc1ccc(CNC(=O)C2CCN(S(=O)(=O)c3c(C)noc3/C=C/c3ccco3)CC2)cc1	Lmaj promast 93
CCc1nnc(NC(=O)C2Cc3ccccc3CN2S(=O)(=O)c2cccs2)s1 (centres undefined)	Lmaj promast 53
COc1cc(NC(=O)CSc2nncn2C)c(C)cc1[N+](=O)[O-]	none
O=C(CCn1c(=S)oc2ccccc21)Nc1cccc(O)c1	none
O=C(CSc1nc2ccccc2n1CCc1ccccc1)c1ccc(O)c(O)c1	Diaph inh CS 62.6
COc1ccccc1/C=c1\sc2nc(-c3cccs3)nn2c1=O	none (no result: G6PDH counter, WT yeast gro inh, Diaph act CS, Diaph inh CS)
O=C1c2ccccc2C(=O)N1CCN1CCCCC1	WT yeast gro inh 65.6
Cc1cc(NC(=O)CSc2nc(-c3ccccc3)nc3c2c(=O)n(C)c(=O)n3C)no1	none
CCOC(=O)CN1C(=O)c2ccccc2C1=O	none
Cc1oc(-c2cc(F)ccc2F)nc1CN(C)Cc1ccc2nccnc2c1	Lmaj promast 75.3
S=C(NCCCN1CCOCC1)Nc1ccc(Cl)cc1	Lmaj promast 99
CN(Cc1nc(-c2cnccn2)no1)Cc1cccc2ccccc12	none
COc1ccc2cc3cc(C(=O)NCCCN4CCOCC4)oc3nc2c1	Lmaj promast 97.5
COc1ccc(/C=C2\SC(=O)N=C2N)cc1	Lmaj promast 56.6
O=C(Nc1ccccc1-c1nc2ccccc2s1)c1ccc(Br)o1	none
Cc1nn(Cc2ccccc2)c2c1C(c1ccc(Cl)cc1)C(C#N)=C(N)O2 (centres undefined)	Lmaj promast 85
N#Cc1c(Oc2ccc3ccccc3c2)sc(C(=O)c2ccccc2)c1N	none
CC(C)CN1C(=O)c2ccccc2C1(O)Cc1ccccc1 (centres undefined)	none
COc1ccc(-n2c(SCC(=O)N3CCCC3)nc3c([nH]c4ccccc43)c2=O)cc1	none (no result: G6PDH counter, Lmaj promast, Diaph act CS, Diaph inh CS)
Cc1cc(Cl)cc(Br)c1OCCCCn1cncn1	Lmaj promast 93
